Laboratory results as given in ChEMBL document CHEMBL2057132, “Structure-activity relationship of 2,2-dimethyl-2H-chromene based arylsulfonamide analogs of 3,4-dimethoxy-N-[(2,2-dimethyl-2H-chromen-6-yl)methyl]-N-phenylbenzenesulfonamide, a novel small molecule hypoxia inducible factor-1 (HIF-1) pathway inhibitor and anti-cancer agent” (Bioorg Med Chem, 2012).
Activity calls are given as the source filed them. The rule behind the calls is not given here.

Columns and labels:
[1] = target: T1, Hypoxia inducible factors; HIF-1-alpha, HIF-2-alpha (Homo sapiens, UniProt Q16665+Q99814); test: Inhibition of HIF1 transcriptional activity in human LN229 cells expressing VEGF-HRE-V6R and coexpressing luciferase, lac Z gene incubated for 1 hr in normoxia condition followed by 24 hrs in hypoxia condition by reporter gene assay; type: cell-based
Outline: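 LN229 glioblastoma cells stably carrying a 6×VEGF-HRE bidirectional luciferase/lacZ reporter, 3 × 10^4 per well, grown 24 h normoxic in DMEM/10% FBS. Compound (serial dilutions in medium, 1% DMSO) added, 1 h normoxia, then 24 h at 1% O2, 37 °C. Lysate luciferase read by luminometer, as percent of untreated hypoxic cells. Triplicates, two independent experiments.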

[2] = Aqueous solubility of the compound at pH 7.4; type: physicochemical
[3] = Downregulation of HIF1alpha protein level in human LN229 cells expressing VEGF-HRE-V6R at 10 uM incubated for 1 hr in normoxia condition followed by 24 hrs in hypoxia condition by Western blot analysis relative to control; type: functional, cell-based; settings: LN-229
Outline: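 LN229-V6R cells (2 × 10^5 per 35 mm dish) grown 24 h under normoxia. Compounds given at 10 μM in medium with 1% DMSO, 1 h normoxia, then 24 h hypoxia (1% O2) at 37 °C. SDS lysis, 12.5% gel, nitrocellulose, anti-HIF-1α and β-actin blots, ECL. Densitometry as percent of untreated hypoxic control, normalized to β-actin.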

[4] = target: T1, Hypoxia inducible factors; HIF-1-alpha, HIF-2-alpha; test: Inhibition of HIF1 transcriptional activity in human LN229 cells expressing VEGF-HRE-V6R and coexpressing lac Z gene at 10 uM incubated for 1 hr in normoxia condition followed by 24 hrs in hypoxia condition by luciferase reporter gene assay relative to control; values are per cent of control

SMILES	IC50 [1] [µM]	inhibition [1]	solubility [2] [µg/mL]	Activity [3]	residual activity [4] [%]
COc1ccc(S(=O)(=O)N(Cc2ccc3c(c2)C=CC(C)(C)O3)c2ccccc2)cc1OC	1.6	Dose-dependent effect	< 15	inactive	< 5
CC(C)N(Cc1ccc2c(c1)C=CC(C)(C)O2)S(=O)(=O)c1ccccc1	2.2	Dose-dependent effect			
CC(C)N(Cc1ccc2c(c1)C=CC(C)(C)O2)S(=O)(=O)c1ccc([N+](=O)[O-])cc1	3	Dose-dependent effect			
CC(C)N(Cc1ccc2c(c1)C=CC(C)(C)O2)S(=O)(=O)c1cc(Cl)ccc1Cl	16.8	Dose-dependent effect			
CC1(C)C=Cc2cc(CN(c3ccccc3)S(=O)(=O)c3cc(Cl)ccc3Cl)ccc2O1	3.3	Dose-dependent effect			
CC1(C)C=Cc2cc(CN(c3ccc(F)cc3)S(=O)(=O)c3ccc(F)cc3)ccc2O1	6.6	Dose-dependent effect			
CC(C)N(Cc1ccc2c(c1)C=CC(C)(C)O2)S(=O)(=O)c1ccc(F)cc1	3.8	Dose-dependent effect		inactive	
CC1(C)C=Cc2cc(CN(c3ccccc3)S(=O)(=O)c3ccc(F)cc3)ccc2O1	4.8	Dose-dependent effect			
COc1ccc(S(=O)(=O)N(Cc2ccc3c(c2)C=CC(C)(C)O3)C(C)C)cc1OC	1.5	Dose-dependent effect		30%	< 5
CC1(C)C=Cc2cc(CN(c3ccc(F)cc3)S(=O)(=O)c3ccccc3)ccc2O1	7.2	Dose-dependent effect			
COc1ccc(S(=O)(=O)N(Cc2ccc3c(c2)C=CC(C)(C)O3)c2ccc(F)cc2)cc1OC	3.2	Dose-dependent effect		inactive	< 5
CC1(C)C=Cc2cc(CN(c3ccccc3)S(=O)(=O)c3ccccc3)ccc2O1	2.7	Dose-dependent effect			
CC1(C)C=Cc2cc(CN(c3ccccc3)S(=O)(=O)c3ccc([N+](=O)[O-])cc3)ccc2O1	4.2	Dose-dependent effect			
CC1(C)C=Cc2cc(CN(c3ccc(F)cc3)S(=O)(=O)c3ccc([N+](=O)[O-])cc3)ccc2O1	4.8	Dose-dependent effect			
CC1(C)C=Cc2cc(CN(c3ccc(F)cc3)S(=O)(=O)c3cc(Cl)ccc3Cl)ccc2O1	8	Dose-dependent effect			
